In ChEMBL document CHEMBL1177806, “Synthesis and biological activity of halophenols as potent antioxidant and cytoprotective agents” (Bioorg Med Chem Lett, 2010) one finds Activity, IC50 and EC50 data, which are given here for 37 compounds.

Each structure is given as a SMILES string. Calls of active or inactive are those of the source. No cut-off for these calls is given here.

The subject of experiment [1] is HUVEC. The experiment can be described thus: Cytoprotective activity against H2O2-induced cell injury in HUVEC cells at 5 ug/mL after 4 hrs […]. The note with it: Homo sapiens. Format: functional, cell-based.
The nature of experiment [2]: Antioxidant activity assessed as DPPH scavenging activity at 100 ug/mL. Format: functional. A general note: Loss of DPPH colour is used to gauge radical scavenging.
A short description of experiment [3]: Antioxidant activity assessed as DPPH scavenging activity after 4 hrs […]. The format is functional.
For experiment [4], the system named is HUVEC. Briefly: Cytoprotective activity against H2O2-induced cell injury in HUVEC cells. Format: functional, cell-based. The note with it: Homo sapiens. The essentials:
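Cytoprotection was measured in human umbilical vein endothelial cells (HUVEC) injured with hydrogen peroxide and reported as EC50.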

Consider `COc1cc(Br)c(C(=O)c2cc(Br)ccc2OC)cc1OC`, for which the result (in the experiment with HUVEC [1]; in experiment [2]) was inactive.

In the case of `O=C(c1ccc(O)c(O)c1)c1ccccc1Cl`, in experiment [3], the IC50 is 113 µM. The outcome in the experiment with HUVEC [1] was inactive. As to `O=C(c1cccc(Cl)c1)c1ccc(O)c(O)c1`, the IC50 in experiment [3] was found to be 110 µM. In the experiment with HUVEC [4], this compound gave an EC50 of 5 µM. In the case of `COc1cc(Br)c(C(=O)c2ccccc2)cc1OC`, the result (in the experiment on HUVEC [1]; in experiment [2]) was inactive. `O=C(c1ccc(Cl)cc1)c1ccc(O)c(O)c1`: the IC50 in experiment [3] was 103 µM. Moreover, a half-maximal response in the experiment with HUVEC [4] (EC50) required 8.9 µM.

Take `Oc1cc(Br)c(Cc2ccccc2)cc1O`: the IC50 in experiment [3] worked out at 164 µM. In the experiment with HUVEC [4], this compound registered an EC50 of 12.2 µM.

For the compound `O=C(c1ccc(O)c(Br)c1)c1cc(O)c(O)cc1Br`, the IC50 in experiment [3] came to 61.6 µM. This compound showed an EC50 in the experiment with HUVEC [4] of 2 µM. `COc1ccc(Cc2c(Br)c(OC)c(OC)c(OC)c2Br)cc1OC`: the outcome (in the experiment with HUVEC [1]; in experiment [2]) was inactive. Consider `O=c1c(O)c(-c2ccc(O)c(O)c2)oc2cc(O)cc(O)c12` [QUERCETIN], for which the EC50 in the experiment with HUVEC [4] was 18 µM. For the compound `COc1ccc(C(=O)c2c(Cl)c(OC)c(OC)c(OC)c2Cl)cc1OC`, the result (in the experiment on HUVEC [1]; in experiment [2]) was inactive. Take `Oc1ccc(Cc2ccccc2Cl)cc1O`: in experiment [3], the IC50 stood at 131 µM. In the experiment on HUVEC [1], the result was inactive. Regarding `COc1ccc(C(=O)c2ccc(Cl)cc2)cc1OC`, the result (in the experiment on HUVEC [1]; in experiment [2]) was inactive. As to `Oc1cc(Br)c(Cc2cc(Br)ccc2O)cc1O`, the IC50 in experiment [3] amounted to 88.5 µM. The compound further yielded an EC50 in the experiment with HUVEC [4] of 1.1 µM.

Take `Oc1ccc(Cc2c(Cl)c(O)c(O)c(O)c2Cl)cc1O`: in experiment [3], the IC50 was found to be 102 µM. Moreover, the outcome in the experiment on HUVEC [1] was inactive.

With `Oc1cc(Br)c(Cc2ccc(O)c(Br)c2)cc1O`, the IC50 in experiment [3] was 87.4 µM. The EC50 in the experiment on HUVEC [4] was determined as 13 µM. On the same counts, the results for `Oc1ccc(Cc2ccc(Cl)cc2)cc1O` are 202 µM and 8.8 µM. Turning to `COc1ccc(Cc2c(Cl)c(OC)c(OC)c(OC)c2Cl)cc1OC`, the result (with HUVEC [1]; in experiment [2]) was inactive.

With `COc1ccc(C(=O)c2ccccc2)cc1OC`, the outcome (in the experiment with HUVEC [1]; in experiment [2]) was inactive. As to `O=C(c1ccccc1)c1cc(O)c(O)cc1Br`, in experiment [3], the IC50 worked out at 84 µM. Moreover, the midpoint of the response with HUVEC [4], the EC50, lay at 11.5 µM. Consider `COc1ccc(Cc2ccccc2Cl)cc1OC`, for which the result (in the experiment with HUVEC [1]; in experiment [2]) was inactive. Regarding `COc1cc(Cc2ccccc2)c(Br)c(Br)c1OC`, the outcome (with HUVEC [1]; in experiment [2]) was inactive. On to `COc1ccc(Cc2cccc(Cl)c2)cc1OC`, for which the result (in the experiment with HUVEC [1]; in experiment [2]) was inactive. `O=C(c1cc(Br)ccc1O)c1cc(O)c(O)cc1Br`: the IC50 in experiment [3] came to 79.6 µM. The EC50 with HUVEC [4] came to 0.4 µM. `Oc1cc(Cc2ccccc2)c(Br)c(Br)c1O`: the IC50 in experiment [3] stood at 88 µM. The compound further registered a 50% effective concentration (EC50) in the experiment on HUVEC [4] of 3.9 µM. On to `O=C(c1ccc(O)c(O)c1)c1c(Br)c(O)c(O)c(O)c1Br`, for which the IC50 in experiment [3] was determined as 96.2 µM. The outcome with HUVEC [1] was inactive. Turning to `COc1ccc(C(=O)c2c(Br)c(OC)c(OC)c(OC)c2Br)cc1OC`, the result (in the experiment on HUVEC [1]; in experiment [2]) was inactive. For `COc1ccc(Br)cc1Cc1cc(OC)c(OC)cc1Br`, the outcome (with HUVEC [1]; in experiment [2]) was inactive. For `COc1cc(Br)c(Cc2ccccc2)cc1OC`, the result (with HUVEC [1]; in experiment [2]) was inactive. With `Cc1cc(C(C)(C)C)c(O)c(C(C)(C)C)c1` [BUTYLATED HYDROXYTOLUENE], in experiment [3], the IC50 was determined as 169 µM. `O=C(c1ccc(O)c(O)c1)c1c(Cl)c(O)c(O)c(O)c1Cl`: the IC50 in experiment [3] turned out to be 87.3 µM. For the same compound, in the experiment with HUVEC [1], the result was inactive. `Oc1ccc(Cc2c(Br)c(O)c(O)c(O)c2Br)cc1O`: the IC50 in experiment [3] turned out to be 84.2 µM. Moreover, in the experiment with HUVEC [1], the result was inactive. Take `COc1cc(C(=O)c2ccccc2)c(Br)c(Br)c1OC`: the result (in the experiment on HUVEC [1]; in experiment [2]) was inactive. As to `COc1ccc(Cc2cc(OC)c(OC)cc2Br)cc1Br`, the result (in the experiment on HUVEC [1]; in experiment [2]) was inactive. As for `COc1ccc(Cc2ccc(Cl)cc2)cc1OC`, the result (in the experiment with HUVEC [1]; in experiment [2]) was inactive. As for `COc1ccc(C(=O)c2cc(OC)c(OC)cc2Br)cc1Br`, the outcome (in the experiment with HUVEC [1]; in experiment [2]) was inactive. Consider `O=C(c1ccccc1)c1cc(O)c(O)c(Br)c1Br`, for which the IC50 in experiment [3] amounted to 87.7 µM. In addition, a half-maximal effect in the experiment with HUVEC [4] (EC50) was put at 0.8 µM. As for `Oc1ccc(Cc2cccc(Cl)c2)cc1O`, in experiment [3], the IC50 was 223 µM. In the experiment on HUVEC [1], the outcome was inactive.

The IC50 is the concentration that inhibits the measured activity by half. Broadly, the EC50 is the concentration at which the effect is half-maximal. The low end stands for greater potency, the high end for weaker potency.
